Shown are actives, neighbours in structure and some others; about 3.7% of the full set was active somewhere.
KCNQ1 pot – potentiators or activators of KCNQ1 channel, primary screen, cell-based, thallium flux, high-throughput; CHO-K1 KCNQ1, thallium flux FluxOR fluorescence; stronger effect = higher value; B-score at 10 µM; 0.35% of 310,000 active; AID 2648, 2010;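 active = fluorescence ratio B-score, a plate-corrected score, at least three library SD, with initial intensity B-score within 5 SD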
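assay system = CHO-K1 cells stably expressing KCNQ1 | medium = assay buffer, equal DMSO in all wells | timing = 37 °C overnight plating, 90-min dark dye load, 20-min compound pretreatment | measured by = kinetic FluxOR thallium fluorescence, 10-s 1-Hz baseline, 110-s post-stimulus read | measure = fluorescence change relative to baseline, converted to B score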
KCNQ1 inh – inhibitors of human KCNQ1 channel, primary screen, cell-based, thallium flux, high-throughput; B-score at 10 µM; 1.3% of 310,000 active; Potassium voltage-gated channel subfamily KQT member 1 (Homo sapiens), P51787; CHO-K1 KCNQ1, FluxOR thallium flux fluorescence; stronger effect = higher value;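 active = compounds whose thallium flux B-score, printed positive for inhibition, exceeds three library SD while starting fluorescence stays within three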;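 note: channel opened by potassium depolarization with thallium stimulus after 20 min compound exposure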
Kir21 inh – inhibitors of mouse Kir2.1 inward-rectifier potassium channel; Inward rectifier potassium channel 2 (Mus musculus), P35561; B-score at 10 µM; HEK293-Kir2.1, FluxOR thallium flux fluorescence; stronger effect = lower value; AID 1672, 2009; 0.85% of 310,000 active;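 active = fluorescence ratio B-score at or below minus 3 SD of library scores, with starting-brightness B-score within 2 SD, cut at about -4.2 in these data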;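 note: channel flux triggered by added potassium and thallium sulfate stimulus; B-score of peak minus minimum fluorescence over baseline after thallium stimulus; more negative B-score means stronger Kir2.1 block with less thallium influx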
KCNK3 block – human KCNK3 channel inhibitors, primary screen, CHO cells, FluxOR thallium flux, B-score | 0.84% of 340,000 active | FluxOR fluorescence; stronger effect = lower value | B-score at 10 µM;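 active = B-score under library mean minus 4 SD, starting fluorescence ratio at most library mean plus 5 SD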;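 note: more negative B-score means stronger inhibition of thallium flux through KCNK3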
Target sequence (O14649 whole entry, looked up): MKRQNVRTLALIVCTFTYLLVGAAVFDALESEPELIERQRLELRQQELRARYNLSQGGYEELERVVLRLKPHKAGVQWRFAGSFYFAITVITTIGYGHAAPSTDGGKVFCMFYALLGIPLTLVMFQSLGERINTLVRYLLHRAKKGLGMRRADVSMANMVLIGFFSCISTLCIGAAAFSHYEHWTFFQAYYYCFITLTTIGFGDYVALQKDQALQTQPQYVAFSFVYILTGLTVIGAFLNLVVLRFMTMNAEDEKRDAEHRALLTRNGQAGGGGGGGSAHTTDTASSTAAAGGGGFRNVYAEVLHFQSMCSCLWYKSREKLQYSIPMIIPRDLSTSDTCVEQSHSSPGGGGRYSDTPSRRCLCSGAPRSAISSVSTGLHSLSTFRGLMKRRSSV
hERG protect – hERG rescue from dofetilide block, primary screen, cell-based, CHO-hERG, FluxOR thallium flux, dofetilide IC70. Voltage-gated inwardly rectifying potassium channel KCNH2 (Homo sapiens), Q12809. dofetilide IC70 present. activation (rescue from dofetilide block), less the hit threshold, % at 10 µM. 0.51% of 310,000 active;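 active = activation above the mean of controls blocked by dofetilide plus 5 SD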;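 note: thallium influx through hERG after potassium depolarization seen as dye fluorescence rise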
KCNK9 inh – KCNK9 potassium channel inhibitors, primary screen, HEK293 cells, thallium flux. B-score at 10 µM. 1.2% of 310,000 active. FluxOR thallium flux fluorescence; stronger effect = lower value. AID 488922, 2010. Potassium channel subfamily K member 9 (Homo sapiens), Q9NPC2;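 active = ratio B-score over 3 SD below the library mean, with starting fluorescence within 5 SD of its mean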;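 note: negative B-score means less thallium flux so channel inhibition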
The depositor's hits bear a star; i = inactive; . = no result shown.

SMILES	KCNQ1 pot	KCNQ1 inh	Kir21 inh	KCNK3 block	hERG protect	KCNK9 inh
Cc1nn(C)cc1C(C)Nc1nc2nonc2nc1N1CCCCC1 (stereo not drawn)	i	i	-1.4	i	-17	i
COc1ccc(-c2cn3cc(C(=O)NN)ccc3n2)cc1	i	i	0.74	i	5.2*	i
COCCCNC(=O)/C=C1\Sc2ccccc2N(Cc2ccccc2F)C1=O	i	i	0.12	i	-14	i
Cc1cc(C)nc(SCc2nnc(SCC(=O)N3CCCc4ccccc43)o2)n1	i	i	-5*	i	-6	i
CC(=Nc1cccc(C)c1)c1sc2ccccc2c1O	i	i	-1.2	i	-2	-7*
COc1ccccc1/C=C/C=N/n1c(-c2ccccc2)n[nH]c1=S	i	i	-0.02	i	-4	i
C[C@H](NC(=O)c1nc[nH]c1C(=O)N1CCc2ccccc2C1)C(=O)OCc1ccccc1	i	6*	-0.02	i	-20	i
Nc1c(-c2ccc(Cl)cc2)cnc2c(-c3ccccc3)cnn12	i	i	0.83	i	-5	i
C=CCC1(Cl)C(=O)C(Cl)=C(N2CCN(C)CC2)C1(OC)OC (stereo not drawn)	i	i	-1.6	i	-1	i
CC1CCc2c(sc(NC(=O)c3ccco3)c2C(=O)O)C1 (stereo not drawn)	i	i	0.07	i	-5	i
Cc1cccc(CN2CCN(c3ncccn3)CC2)c1	i	i	-0.65	i	2	i
O=C1ON=C(c2ccccc2)/C1=C/c1ccco1	i	7*	-0.46	i	-24	i
CCn1c(=O)c(C(=O)Nc2ccc(C)cc2C)c(O)c2ccccc21	i	i	0.91	i	-4	i
COc1cc2cc(C(c3nnnn3C3CCCC3)N3CCc4ccccc43)c(=O)[nH]c2cc1OC (stereo not drawn)	i	i	-1.1	i	-6	i
Cc1c(Cl)c(C(=O)NNC(=S)NCc2ccco2)nn1C	i	i	0.33	i	-18	i
COCCn1c(=NC(=O)c2ccc3c(c2)OCCO3)sc2cc(S(N)(=O)=O)ccc21	i	i	0.28	i	-16	i
O=C(CSc1nnc(-c2ccc(Cl)cc2)n1Cc1ccco1)Nc1ccc2c(c1)OCCO2	i	i	1.6	i	-16	i
Cc1cc(Nc2cc(Cl)nc(Sc3ccc(NC(=O)C4CC4)cc3)n2)n[nH]1	i	i	1.1	i	-12	i
CCCc1nc2c(s1)CCc1onc(-c3ccc(Cl)cc3)c1-2	i	i	0.47	i	-6	-7.1*
O=C(Cn1cc([N+](=O)[O-])cn1)N1CCN(Cc2ccc3c(c2)OCO3)CC1	i	i	0.66	i	-8	i
CC1Cc2ccccc2N1C(=S)NC(=O)c1ccc(Cl)cc1Cl (stereo not drawn)	24*	i	1.1	i	32*	i
CCN(CC)CCN1c2ccccc2Sc2ccccc21	i	i	-4.7*	i	-7	i
CCn1c(C)c(C)c2cc(C(=O)Nc3cccc(Cl)c3)ccc21	i	6*	0.19	i	-18	i
CCC1CCCCN1c1nc(-c2cccc(OC)c2O)nc2ccccc12 (stereo not drawn)	i	i	0.5	i	-17	-7.6*
CC(=O)C[C@H]1c2ccccc2S(=O)(=O)N1C1CCCC1	i	i	-4.8*	i	3	i
SMILES	KCNQ1 pot	KCNQ1 inh	Kir21 inh	KCNK3 block	hERG protect	KCNK9 inh
O=C(COC(=O)CN1C(=O)NC2(CCCCC2)C1=O)Nc1cc(F)ccc1F	.	.	.	i	.	.
CSc1nc(=O)n2cc(C)ccc2n1	i	i	0.95	i	-7	i
Cc1ccc(NC(=O)C(=O)NCc2ccc(/C=C(/C#N)C(=O)NCc3cccnc3)o2)cc1	i	i	-0.19	i	-8	i
Cn1nc(C(F)(F)F)cc1-c1ccc(S(N)(=O)=O)s1	i	i	-0.4	i	-7	i
Cc1c(C)n(Cc2ccccc2)c2ccc(C(=O)OCCCN(C)C)cc12	i	i	-12*	i	-14	i
N/C(=N\O)c1cn(Cc2ccccc2Cl)c2ccccc12	i	i	-3.6	i	-12	i
Cc1cc(C)c2c(=N)c3ccccc3n(CCCCCCCCn3c4ccccc4c(=N)c4c(C)cc(C)nc43)c2n1	.	.	.	-10*	.	.
CCN(Cc1ccc(N(C)C)cc1)C(C)C(=O)Nc1ccc(S(=O)(=O)N2CCCC2)cc1 (stereo not drawn)	.	.	.	i	.	.
CN1CCN(CCCNC(=O)c2ccc(/C=C3\Sc4ccccc4N(Cc4ccc(F)cc4)C3=O)cc2)CC1	i	6*	-0.43	i	-42	i
COC(=O)Nc1ccc(S(=O)(=O)N2CCC(C(=O)NCc3ccc4c(c3)OCO4)CC2)cc1	.	.	.	i	.	.
Cc1ccc(S(=O)(=O)N[C@H](C(=O)OCC(=O)NC(=O)c2cccn2C)C(C)C)cc1	.	.	.	i	.	.
Clc1cc(Cl)c(OCc2nc(-c3ccccn3)no2)cc1Cl	i	i	-0.05	i	-7	i
Cc1cc(OCC(=O)NNC(=S)NC(=O)c2cccs2)ccc1Cl	15*	i	-2	i	-20	i
Cc1cc(C(=O)OCC(=O)N(C)c2ccccc2)ccc1[N+](=O)[O-]	i	i	0.78	i	-7	i
CCN(CC(=O)NCCc1ccc(S(N)(=O)=O)cc1)Cc1nc2ccccc2c(=O)[nH]1	i	i	-0.13	i	4.8*	i
Cc1ccc(/C=C(/NC(=O)c2ccccc2)C(=O)NC(Cc2c[nH]c3ccccc23)C(=O)O)cc1 (stereo not drawn)	i	i	-0.1	i	-8	i
Cn1nnnc1SCCNCc1ccccc1OCc1ccc(Cl)cc1	i	i	-4.3*	i	-13	i
O=C(COc1ccc(Br)cc1Cl)NC1CCN(Cc2ccccc2)CC1	i	i	-10*	i	-13	i
CCC(OC(=O)c1cccs1)C(=O)NCc1ccco1 (stereo not drawn)	i	i	0.82	i	51*	i
OCCCc1nc2n(n1)C(c1ccccc1Cl)C=C(c1cccs1)N2 (stereo not drawn)	i	i	-2.5	-10*	-17	i
CCn1c(CNc2ccc(F)cc2)nnc1SCC(=O)OC1CCCCC1	i	i	-4.5*	i	-3	i

Compound activity: PubChem, Johns Hopkins Ion Channel Center
